Screening data deposited in PubChem BioAssay by Johns Hopkins Ion Channel Center.
Shown are actives, neighbours in structure and some others; about 2.3% of the full set was active somewhere.
TRPC4 inh – blocks the mouse TRPC4 cation channel. Q9QUQ5. HEK293 TRPC4beta/mu-opioid, DAMGO-evoked Fluo4 calcium flux; stronger effect = lower value. B-score at 10 µM. 0.39% of 300,000 active. AID 2247;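 active means B-score over 3 SD under the library average, no early fluorescence shift, positive overall ratio signal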
Target sequence (Q9QUQ5 whole entry, looked up): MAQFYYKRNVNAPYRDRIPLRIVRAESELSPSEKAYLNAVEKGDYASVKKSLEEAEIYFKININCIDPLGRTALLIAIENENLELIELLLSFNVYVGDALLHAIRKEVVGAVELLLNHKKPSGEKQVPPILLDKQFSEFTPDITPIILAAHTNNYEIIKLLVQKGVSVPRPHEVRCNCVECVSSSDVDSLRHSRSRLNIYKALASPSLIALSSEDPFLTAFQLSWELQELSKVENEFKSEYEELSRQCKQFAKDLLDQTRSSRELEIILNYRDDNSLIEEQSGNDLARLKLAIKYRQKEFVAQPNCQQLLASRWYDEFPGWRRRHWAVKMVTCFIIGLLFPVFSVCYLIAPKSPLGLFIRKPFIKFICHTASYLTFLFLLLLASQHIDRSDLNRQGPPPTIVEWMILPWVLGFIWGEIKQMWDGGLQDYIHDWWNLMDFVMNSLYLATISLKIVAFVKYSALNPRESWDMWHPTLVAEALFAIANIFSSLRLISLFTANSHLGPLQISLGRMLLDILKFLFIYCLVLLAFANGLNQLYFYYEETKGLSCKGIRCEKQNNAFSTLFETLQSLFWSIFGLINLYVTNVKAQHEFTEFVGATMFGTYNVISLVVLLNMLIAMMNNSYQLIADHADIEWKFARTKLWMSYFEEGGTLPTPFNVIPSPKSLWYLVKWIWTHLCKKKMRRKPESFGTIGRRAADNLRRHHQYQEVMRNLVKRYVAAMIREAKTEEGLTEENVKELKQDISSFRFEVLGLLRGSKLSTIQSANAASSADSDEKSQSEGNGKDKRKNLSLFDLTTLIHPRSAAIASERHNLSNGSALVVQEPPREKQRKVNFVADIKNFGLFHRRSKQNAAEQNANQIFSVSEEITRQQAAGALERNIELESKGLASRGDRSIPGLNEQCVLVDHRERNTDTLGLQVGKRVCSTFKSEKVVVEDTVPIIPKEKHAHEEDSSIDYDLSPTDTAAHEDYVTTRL
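Assay system: Stable TRPC4beta/mu-opioid receptor HEK293 cells | Reagent: DAMGO in two steps, submaximal then maximal | Compound dosing: Single concentration per test compound | Signal: Fluo4 Ca2+ flux fluorescence | Evaluation: Per-well B score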
TRPC6 act – activates the mouse TRPC6 cation channel. Q61143. HEK293-TRPC6 membrane potential dye fluorescence; stronger effect = higher value. B-score at 10 µM. 0.13% of 310,000 active. AID 2550;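 active means B-score of the integrated fluorescence ratio above library mean plus 3 SD, and starting fluorescence ratio within library mean plus 5 SD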;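 further: higher score means more depolarization so channel activation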
TRPC6 inh – inhibitors of mouse TRPC6 channel | HEK293-TRPC6, membrane potential dye, ACh-evoked depolarization; stronger effect = lower value | B-score at 10 µM | 1.1% of 310,000 active | Q61143;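 active means B-score under library mean minus 3 SD, initial fluorescence not abnormally high, positive integrated signal ratio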;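 further: B-score derived from integrated fluorescence ratio over the kinetic read; more negative B-score means stronger inhibition of depolarization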
TRPC4 potent – allosteric potentiators of mouse TRPC4 channel; B-score at 10 µM; Q9QUQ5; AID 2227; HEK293 TRPC4beta/mu-opioid, DAMGO EC20, Fluo-4 Ca2+ flux; stronger effect = higher value; 0.42% of 310,000 active;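 active means B-score of calcium response area above 5 SD of library B-scores, with initial fluorescence ratio within 5 SD of library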
TRPC4 agonist – activators of mouse TRPC4 channel; B-score at 10 µM; AID 2237; 0.49% of 310,000 active; HEK293 TRPC4beta/mu-opioid, Fluo4 calcium fluorescence; stronger effect = higher value; Q9QUQ5;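 active means B-score above 5 SD of library B-scores, and initial fluorescence ratio not above library mean plus 5 SD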;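 further: positive B-score marks a calcium rise read as TRPC4 activation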
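Material: TRPC4beta and mu-opioid receptor HEK293 stable cells | Incubation: 45 min room-temperature Fluo4 loading, 110 s read | Detection: Kinetic Fluo4 calcium fluorescence | Measure: Integrated baseline-normalised fluorescence ratio, converted to per-well B score | Benchmarks: Low control buffer alone, high control maximal DAMGO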
TRPC4 sel inh 2 – mouse TRPC4 off-target activity of TRPC6 inhibitors, second screen; 42% of 920 active; shares compounds with TRPC6 inh; inhibition, % at 10 µM; HEK293 TRPC4/MOR, membrane potential dye fluorescence; channel activated by saturating DAMGO dose;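 active means compounds whose fluorescence signal differed from control wells by over 3 SD, either direction, in both duplicate plates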
TRPC4 spec – selectivity of TRPC6 inhibitors: effect on mouse TRPC4; 61% of 920 active; shares compounds with TRPC6 inh; AID 2777; activity change, negative = inhibition, % at 10 µM; HEK293 TRPC4/mu-opioid, membrane potential fluorescence;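 active means rise or fall in signal beyond 3 SD of buffer-only wells in both replicate plates, either sign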;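 further: integrated kinetic ratio of fluorescence range over baseline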
HEK293 MPD ctr 2-1 – second check of TRPC6 inhibitor effects in parental HEK293 cells; shares compounds with TRPC6 inh; parental HEK293 membrane potential dye fluorescence; maximal acetylcholine challenge after compound addition; signal change vs control, % at 10 µM; 31% of 920 active; AID 2779;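 active means membrane potential signal moving either way by over 3 SD of the maximum-effect control, in both duplicate plates, meaning non-specific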
HEK293 MPD ctr-1 – parental HEK293 nonspecific activity of TRPC6 inhibitors; shares compounds with TRPC6 inh; parental HEK293 membrane potential dye fluorescence; membrane potential signal change, % at 10 µM; 60% of 920 active; AID 2780;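 active means membrane potential signal shifting up or down by more than 3 SD of buffer-only wells, on both duplicate plates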
HEK293 MPD ctr-2 – counter-screen for TRPC6 modulators: effect in parental HEK293 cells | AID 488924 | membrane potential dye fluorescence | membrane potential signal change, % at 10 µM | 51% of 2,400 active | shares compounds with TRPC6 inh;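 active means membrane potential signal moves up or down beyond 5 SD from buffer-only wells, on both duplicate plates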
HEK293 MPD ctr 2-2 – second check of TRPC6 modulator effects in parental HEK293 cells; shares compounds with TRPC6 inh; membrane potential dye fluorescence; after compound, maximal acetylcholine stimulation; inhibition, % at 10 µM; 14% of 2,400 active; AID 488926;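 active means membrane potential signal drops by more than 5 SD from the mean control signal, in both duplicate plates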
TRPC4/MOR mod – mouse TRPC4 off-target activity of TRPC6 modulators. shares compounds with TRPC6 inh. HEK293 TRPC4/mu-opioid, membrane potential fluorescence. AID 488927. 69% of 2,400 active. percent change from control (negative = decrease, positive = increase), % at 10 µM;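 active means membrane potential signal moved up or down beyond 5 SD of buffer control wells, in both duplicate plates, actives on both sides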
TRPC4 ctr inh 2 – second selectivity test of TRPC6 modulators against mouse TRPC4; shares compounds with TRPC6 inh; HEK293 TRPC4/mu-opioid, membrane potential dye fluorescence; stimulated with maximal-effect DAMGO; inhibition, % at 10 µM; 55% of 2,400 active;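 active means drop in membrane potential signal beyond 5 SD of the control wells in both duplicate plates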;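 further: TRPC4 counter screen for TRPC6 hits run under conditions tuned for TRPC6 not TRPC4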
TRPC6 block conf – mouse TRPC6 inhibitor confirmation. shares compounds with TRPC6 inh. HEK293-TRPC6, membrane potential dye, ACh-evoked depolarization. inhibition, % at 10 µM. 43% of 3,300 active. AID 488960;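 active means fluorescence ratio falls more than 5 SD below the full-stimulation control mean, in both duplicate runs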;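 further: integrated fluorescence ratio of peak minus minimum over baseline after agonist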
TRPC6 act conf – mouse TRPC6 activator confirmation; shares compounds with TRPC6 inh; HEK293-TRPC6 membrane potential dye fluorescence, FDSS; activation, % at 10 µM; 11% of 2,800 active;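 active means ratio signal rise beyond 5 SD above unstimulated control wells' mean, seen in both duplicate runs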
Numbers stand for hits; - = inactive; . = no result given.

SMILES	TRPC4 inh	TRPC6 act	TRPC6 inh	TRPC4 potent	TRPC4 agonist	HEK293 MPD ctr-2	HEK293 MPD ctr 2-2	TRPC4/MOR mod	TRPC4 ctr inh 2	TRPC6 block conf	TRPC6 act conf	others
COc1ccc(/C=C2\SC(=S)N(CC3CCCO3)C2=O)cc1 (stereo unspecified)	-	-	-	-	-	.	.	.	.	.	.
O=C1C(Cl)=C(N2CCN(Cc3ccccc3)CC2)C(=O)N1Cc1ccccc1	-	-	-	-	-	.	.	.	.	.	.
N#Cc1c(NC(=O)c2ccccc2)sc2c1CCCCC2	-	-	-	-	-	.	.	.	.	.	.
Cc1ccc(NC(=O)NCc2ccccn2)c(C)c1	-	-	-	-	-	.	.	.	.	.	.
CN1C(=O)C(N=Nc2ccccc2C(=O)O)N(C)C1=S (stereo unspecified)	-	20.1	-	-	-	438.0%	-	80.5%	-	-	198.5%
CCc1ccc(OCC(=O)NNC(=O)C2CCC2)cc1	-	-	-	-	-	.	.	.	.	.	.
COc1cc(-c2cc[n+](C)cc2)ccc1O	-	-	-6	-	-	-329%	-	-53%	-	-	-
N#Cc1c2c(c(NCc3ccco3)n3c1nc1ccccc13)CCC2	-	-	-	-	-	.	.	.	.	.	.
Cc1ccc(N=Nc2c(N)n[nH]c2N)cc1	-	-	-	-	-	.	.	.	.	.	.
CCN(CC)CCNC(=O)c1cc2cc3ccc(OC)cc3nc2o1	-	-	-	-	-	.	.	.	.	.	.
CN(C)c1ccc(C(=O)N/N=C/c2ccccn2)cc1	-	-	-6.6	-	-	-159%	-	-28%	36%	-	-
Cc1ccc(OC(C)C(=O)N2CC(=O)Nc3ccccc32)cc1 (stereo unspecified)	-	15	-	-	-	-	-	-	-	.	136%
N=c1c(C(=O)NCC2CCCO2)cc2c(=O)n3ccccc3nc2n1Cc1ccco1 (stereo unspecified)	-	-	-5.3	-	-	-	76%	13%	-	-	-
Nc1cccc2nc3ccccc3cc12	-	-	-7.2	-	-	.	.	.	.	83%	-	TRPC4 sel inh 2=23%;TRPC4 spec=-36%;HEK293 MPD ctr 2-1=18%;HEK293 MPD ctr-1=-413%
CCc1noc(C)c1C(=O)Nc1ccc(S(=O)(=O)N2CCCCC2)cc1	-	-	-	-	-	.	.	.	.	.	.
CCOCCCNc1nc2nc3ccc(C)cn3c(=O)c2cc1C(=O)NCC1CCCO1 (stereo unspecified)	-	-	-5.5	-	-	149%	61%	24%	-	-	.
OC(C#CCN1CCCCC1)(c1ccccc1)c1ccccc1	-	-	-7.5	-	-	.	.	.	.	81%	-	TRPC4 sel inh 2=-;TRPC4 spec=1.1%;HEK293 MPD ctr 2-1=-28%;HEK293 MPD ctr-1=2.4%
CCCn1c2ccccc2c2cnn(CC(=O)N3CCN(C4CCCCC4)CC3)c(=O)c21	-	15	-	-	-	318%	-	56%	-	-	106%
O=[N+]([O-])c1cc(CS(=O)(=O)Oc2ccc(Cl)cc2)c(O)c([N+](=O)[O-])c1	-	-	-	-	-	.	.	.	.	.	.
CCN(CC)C(=O)CSc1nc2ccccc2c(=O)n1-c1cccc(OC)c1	-	12.4	-5.9	-	-	157.5%	-	36.0%	-	-	73.0%
CCN1CCN(c2nc3c(c(=O)n(C)c(=O)n3C)n2CCSc2nccc(C)n2)CC1	-	-	-12	-	-	-284%	118%	-46%	72%	78%	-
O=C1S/C(=C\c2ccc(N3CCOCC3)o2)C(=O)N1c1ccccc1	-	-	-	-	-	.	.	.	.	.	.
O=C(N=Nc1c(O)[nH]c2ccc(Cl)cc12)c1cc(-c2cccs2)nc2ccccc12	-	-	-5.68	-	-	-	-	-	-	-	-
C[C@]12CCC[C@H](O1)c1c(cc3c(c1O)C(=O)c1c(O)cc(O)cc1C3=O)O2	-	13	-	-	-	274%	-	58%	-	-	91%
CCOCCCNC(=O)CCCOc1ccccc1	-	-	-5.49	-	-	-	-	-	-	-	-
SMILES	TRPC4 inh	TRPC6 act	TRPC6 inh	TRPC4 potent	TRPC4 agonist	HEK293 MPD ctr-2	HEK293 MPD ctr 2-2	TRPC4/MOR mod	TRPC4 ctr inh 2	TRPC6 block conf	TRPC6 act conf	others
COC(=O)c1ccccc1NC(=O)CSc1n[nH]c(-c2ccco2)n1	-	-	-	-	-	.	.	.	.	.	.
CCOC(=O)c1ccc(NC(=S)NCc2ccc(S(N)(=O)=O)cc2)cc1	-	-	-5.3	-	-	-	-	-	-	48%	.
CCc1cc(=O)oc2cc(C)cc(OC(C)C(=O)NCc3ccccn3)c12 (stereo unspecified)	-	-	-	-	-	.	.	.	.	.	.
O=c1[nH]c(-c2ccccc2)c(-c2ccccc2)nc1[N+](=O)[O-]	-	11.7	-	-	-	-	-	16.5%	-	-	47.5%
N=c1c(C(=O)NCCc2ccccc2)cc2c(=O)n3ccccc3nc2n1Cc1ccco1	-	-	-	-	-	.	.	.	.	.	.
COc1ccc(CNC(=O)C(C)OC(=O)c2cccs2)cc1 (stereo unspecified)	-	-	-	-	-	.	.	.	.	.	.
COc1ccccc1CNc1ncc(-c2ccc(F)cc2)n1C	-	-	-	-	-	.	.	.	.	.	.
Nn1c(SCC(=O)Nc2ccccc2F)nnc1-c1cccs1	-	-	-	-	-	.	.	.	.	.	.
Cc1cccc(NC(=S)N2CCC(NC(=O)C3CCCCC3)CC2)c1	-	-	-	-	-	.	.	.	.	.	.
